Experimental data reported in ChEMBL document CHEMBL2157942, “ortho-Quinone tanshinones directly inhibit telomerase through an oxidative mechanism mediated by hydrogen peroxide” (Bioorg Med Chem Lett, 2011).
Activity calls are given as the source filed them. The calls are words filed in the database; no cut-off is given here.

Legend:
[1] = molecular target: T1, Telomerase reverse transcriptase (Homo sapiens, UniProt O14746); assay: Inhibition of human recombinant telomerase activity in rabbit reticulocytes at 50 uM after 90 mins by telomerase assemblage gel electrophoresis; format: cell-based
T1 sequence (O14746 whole entry): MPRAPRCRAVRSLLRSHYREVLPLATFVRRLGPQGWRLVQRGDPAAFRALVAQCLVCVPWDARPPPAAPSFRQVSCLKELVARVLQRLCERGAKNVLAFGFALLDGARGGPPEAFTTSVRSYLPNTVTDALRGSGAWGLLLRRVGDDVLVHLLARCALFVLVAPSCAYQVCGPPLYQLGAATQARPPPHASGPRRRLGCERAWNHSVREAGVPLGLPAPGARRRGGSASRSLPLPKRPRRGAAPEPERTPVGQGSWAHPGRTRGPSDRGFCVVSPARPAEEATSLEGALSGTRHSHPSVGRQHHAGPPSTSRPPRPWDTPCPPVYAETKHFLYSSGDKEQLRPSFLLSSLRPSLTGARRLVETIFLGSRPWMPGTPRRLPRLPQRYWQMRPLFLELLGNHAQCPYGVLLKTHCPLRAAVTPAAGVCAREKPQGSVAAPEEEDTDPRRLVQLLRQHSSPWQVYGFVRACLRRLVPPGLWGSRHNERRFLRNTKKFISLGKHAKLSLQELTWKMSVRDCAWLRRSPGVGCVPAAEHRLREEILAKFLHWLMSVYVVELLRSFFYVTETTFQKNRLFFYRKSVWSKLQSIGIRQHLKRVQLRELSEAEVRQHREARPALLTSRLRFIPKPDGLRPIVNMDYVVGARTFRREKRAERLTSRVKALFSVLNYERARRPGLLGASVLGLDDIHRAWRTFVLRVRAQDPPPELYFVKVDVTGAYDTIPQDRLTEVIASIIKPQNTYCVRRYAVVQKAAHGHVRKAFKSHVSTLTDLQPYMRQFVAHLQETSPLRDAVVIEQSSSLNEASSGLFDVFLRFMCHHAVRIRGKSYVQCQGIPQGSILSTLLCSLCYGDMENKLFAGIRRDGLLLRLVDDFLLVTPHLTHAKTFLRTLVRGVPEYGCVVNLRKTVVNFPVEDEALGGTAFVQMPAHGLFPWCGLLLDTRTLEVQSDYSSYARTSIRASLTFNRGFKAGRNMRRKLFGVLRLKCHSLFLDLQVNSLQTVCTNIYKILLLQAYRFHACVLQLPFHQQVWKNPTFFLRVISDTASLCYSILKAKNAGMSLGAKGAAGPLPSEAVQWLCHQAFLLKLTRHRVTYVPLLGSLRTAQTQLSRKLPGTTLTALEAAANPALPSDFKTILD
Outline: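 Assembly format: hTERT translated in rabbit reticulocyte lysate was incubated 1.5 h with in vitro transcribed hTER in the presence of inhibitor. Activity was then read by direct primer extension, with products resolved by gel electrophoresis and imaged by phosphorimaging. Products were normalized to a 100 nt 32P-labeled oligonucleotide loading control, and percent activity was calculated against a DMSO carrier control.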

[2] = molecular target: T1, Telomerase reverse transcriptase; assay: Inhibition of human recombinant telomerase activity in rabbit reticulocytes after 90 mins by telomerase assemblage gel electrophoresis; format: cell-based
Outline: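 hTERT translated in rabbit reticulocyte lysate, then incubated 1.5 h with in vitro transcribed hTER in the presence of inhibitor (DMSO carrier). Activity was read by direct primer extension, with products resolved on gel and phosphorimaged. Signal was normalized to a 100 nt 32P-labeled DNA loading control, and percent activity was taken versus the DMSO-only control.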

[3] = molecular target: T1, Telomerase reverse transcriptase; assay: Inhibition of pre-assembled human recombinant telomerase activity in rabbit reticulocytes after 90 mins by gel electrophoresis method based direct primer extension assay; format: cell-based
Outline: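 Telomerase was first reconstituted in rabbit reticulocyte lysate from hTERT and hTER, then assayed post-assembly by direct primer extension with inhibitor present. Products were gel-resolved, phosphorimaged and normalized to a 32P-labeled 100 nt oligonucleotide loading control. Percent activity was taken relative to the DMSO carrier control.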

[4] = molecular target: T1, Telomerase reverse transcriptase; details: 50 uM
[5] = molecular target: T1, Telomerase reverse transcriptase; details: 50 uM; remark: listed apart in the source
[6] = molecular target: T1, Telomerase reverse transcriptase; details: 50 uM; remark: listed apart in the source
[7] = Cytotoxicity against telomerase negative human GM847 cells after 96 hrs by SRB assay; format: functional, cell-based; details: GM847, 96 h
SAOS-2 = assay: Cytotoxicity against telomerase negative human Saos2 cells after 96 hrs by SRB assay; format: functional, cell-based; details: SAOS-2, 96 h
[8] = Induction of ROS generation assessed as hydrogen peroxide production in PBS buffer at 20 uM in absence of DTT; format: physicochemical
Outline: (§1)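 Compound at 20 µM incubated in PBS for set times under three conditions: no DTT, with 5 mM DTT, or with 5 mM DTT plus 30 U catalase. Hydrogen peroxide was measured with a commercial hydrogen peroxide kit. Two independent experiments; mean and standard deviation reported.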

MCF7 = assay: Cytotoxicity against telomerase positive human MCF7 cells after 96 hrs by SRB assay; format: functional, cell-based; details: MCF7, 96 h
[9] = molecular target: T1, Telomerase reverse transcriptase; details: MCF7, 3 uM
[10] = Induction of ROS generation assessed as hydrogen peroxide production in PBS buffer at 20 uM in presence of 5 nM of DTT in presence of 30U catalase; format: physicochemical; details: in the assay text read “5 mM of DTT” for “5 nM of DTT”; outline: as §1
PC-3 = assay: Cytotoxicity against telomerase positive human PC3 cells after 96 hrs by SRB assay; format: functional, cell-based; details: PC-3, 96 h
[11] = Induction of ROS generation assessed as hydrogen peroxide production in PBS buffer at 20 uM in presence of 5 nM of DTT; format: physicochemical; details: in the assay text read “5 mM of DTT” for “5 nM of DTT”, TDE = time-dependent effect; outline: as §1

## C[C@H]1COC2=C1C(=O)C(=O)c1c2ccc2c1CCCC2(C)C
[1]
  inhibition: 75%

## Cc1cccc2c1ccc1c3occ(C)c3c(=O)oc21
[1]
  inhibition: 25%

## Cc1coc2c1C(=O)C(=O)c1c-2ccc2c(C)cccc12
[1]
  inhibition: 65%

## O=C1C(=O)c2ccccc2-c2ccccc21 [9,10-PHENANTHRENEQUINONE]
[2]
  IC50: 5000 nM
[3]
  IC50: 500 nM
[4]
  inhibition: > 95%
[5]
  inhibition: inactive
[6]
  inhibition: 35%

## Cc1coc2c1C(=O)C(=O)c1c-2ccc2c1CCCC2(C)C [TANSHINONE IIA]
[2]
  IC50: 5000 nM
[7]
  EC50: > 20000 nM
[3]
  IC50: 500 nM
SAOS-2
  EC50: > 20000 nM
[8]
  Activity: Not Active
MCF7
  EC50: 900 nM
[9]
  inhibition: 50%
[10]
  Activity: Not Active
PC-3
  EC50: 1200 nM
[1]
  inhibition: 75%
[11]
  Activity: tde
